Test results published in ChEMBL document CHEMBL1126288, “Pyrimido[1,6-a]benzimidazoles: a new class of DNA gyrase inhibitors” (1992).
In brackets after ≈: the same amount, converted by molar mass.

Legend:
[1] = tested on: Pseudomonas aeruginosa; experiment: In vitro for antibacterial activity against Pseudomonas aeruginosa 799/61; type: functional
[2] = tested on: Escherichia coli; experiment: In vitro for antibacterial activity against Escherichia coli 1527E (Ec(C)); type: functional
[3] = target: DNA gyrase (Escherichia coli) (UniProt P0AES6+P0AES4); experiment: Inhibitory activity against Escherichia coli DNA gyrase (represented as MNEC); type: protein-complex assay
Method in brief: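 Supercoiling assay. Gyrase subunits mixed equimolar and reconstituted to A2B2 for 30 min at 25 °C. Compound 0.1–100 µg/mL, 37 °C, 30 min. Read on 0.8% agarose gel; MNEC = highest concentration leaving all DNA fully supercoiled.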

[4] = tested on: Escherichia coli; experiment: In vitro for antibacterial activity against Escherichia coli B (Ec(B)); type: functional
[5] = tested on: Escherichia coli; experiment: In vitro for antibacterial activity against Escherichia coli 1346 (Ec(A)); type: functional
[6] = tested on: Staphylococcus aureus; experiment: In vitro for antibacterial activity against Staphylococcus aureus 887; type: functional
[7] = tested on: Enterobacter cloacae; experiment: In vitro for antibacterial activity against Enterobacter cloacae P99; type: functional
[8] = tested on: Klebsiella oxytoca; experiment: In vitro for antibacterial activity against Klebsiella oxytoca 1082E; type: functional
[9] = tested on: Staphylococcus haemolyticus; experiment: In vitro for antibacterial activity against Staphylococcus haemolyticus 75 (quinolone-resistant); type: functional
[10] = tested on: Micrococcus luteus; experiment: In vitro for antibacterial activity against Micrococcus luteus ATCC 8340; type: functional
[11] = tested on: Bacillus subtilis; experiment: In vitro for antibacterial activity against Bacillus subtilis ATCC 585369; type: functional

| SMILES | MIC [1] [mg/L] | MIC [2] [mg/L] | MNEC [3] [µg/mL] | MIC [4] [mg/L] | MIC [5] [mg/L] | MIC [6] [mg/L] | MIC [7] [mg/L] | MIC [8] [mg/L] | MIC [9] [mg/L] | MIC [10] [mg/L] | MIC [11] [mg/L] |
| --- | --- | --- | --- | --- | --- | --- | --- | --- | --- | --- | --- |
| CNn1c(=O)cc2n(C3CC3)c3cc(N4CCNCC4)c(F)cc3n2c1=O | 32 (≈ 85.9 µM) | 8 (≈ 21.5 µM) | 0.1 | 0.5 (≈ 1.34 µM) | 1 (≈ 2.69 µM) | 16 (≈ 43 µM) | 4 (≈ 10.7 µM) | 8 (≈ 21.5 µM) | 128 (≈ 344 µM) | 128 (≈ 344 µM) | 8 (≈ 21.5 µM) |
| CN1CCN(c2cc3c(cc2F)n2c(=O)[nH]c(=O)cc2n3C2CC2)CC1 | 32 (≈ 89.5 µM) | 2 (≈ 5.6 µM) | 1 | 0.25 (≈ 0.7 µM) | 2 (≈ 5.6 µM) | 16 (≈ 44.8 µM) | 4 (≈ 11.2 µM) | 8 (≈ 22.4 µM) | > 32 | > 32 | 4 (≈ 11.2 µM) |
| CCn1c2cc(N3CCNCC3)c(F)cc2n2c(=O)[nH]c(=O)cc12 | > 64 | > 64 | 1 | 8 (≈ 24.1 µM) | 16 (≈ 48.3 µM) | > 64 | 64 (≈ 193 µM) | > 64 | – | > 64 | 64 (≈ 193 µM) |
| CN1CCN(c2c(F)cc3c(=O)c(C(=O)O)cn(CCF)c3c2F)CC1 [FLEROXACIN] | 0.5 (≈ 1.35 µM) | 0.06 (≈ 0.162 µM) | – | 0.06 (≈ 0.162 µM) | 0.12 (≈ 0.325 µM) | 2 (≈ 5.42 µM) | 0.12 (≈ 0.325 µM) | 0.12 (≈ 0.325 µM) | 32 (≈ 86.6 µM) | 16 (≈ 43.3 µM) | 0.5 (≈ 1.35 µM) |
| O=c1cc2n(C3CC3)c3cc(N4CCNCC4)c(F)cc3n2c(=O)[nH]1 | 32 (≈ 93.2 µM) | 8 (≈ 23.3 µM) | 0.2 | 0.5 (≈ 1.46 µM) | 2 (≈ 5.82 µM) | > 32 | 8 (≈ 23.3 µM) | 16 (≈ 46.6 µM) | – | > 32 | 8 (≈ 23.3 µM) |
| CCn1c2cc(N3CCN(C)CC3)c(F)cc2n2c(=O)[nH]c(=O)cc12 | > 32 | 32 (≈ 92.7 µM) | 2 | 2 (≈ 5.79 µM) | 16 (≈ 46.3 µM) | > 32 | 16 (≈ 46.3 µM) | > 32 | – | > 32 | 16 (≈ 46.3 µM) |
| CCn1c2cc(N3CCN(C)CC3)c(F)cc2n2c(=O)nc(N)cc12 | > 32 | > 32 | > 10 | > 32 | > 32 | > 32 | > 32 | > 32 | > 32 | > 32 | > 32 |
| CCn1c2cc(N3CCN(C)CC3)c(F)cc2n2c(=O)n(O)c(=O)cc12 | 2 (≈ 5.53 µM) | 4 (≈ 11.1 µM) | 1 | 1 (≈ 2.77 µM) | 2 (≈ 5.53 µM) | 16 (≈ 44.3 µM) | 2 (≈ 5.53 µM) | 4 (≈ 11.1 µM) | 16 (≈ 44.3 µM) | 16 (≈ 44.3 µM) | 8 (≈ 22.1 µM) |
| CCn1c2cc(N3CCNCC3)c(F)cc2c2c(N)ncnc21 | > 128 | > 128 | 5 | 16 (≈ 50.9 µM) | 64 (≈ 204 µM) | > 128 | > 128 | > 128 | > 128 | – | – |
| CCn1c2cc(N3CCNCC3)c(F)cc2n2c(=O)n(O)c(=O)cc12 | 4 (≈ 11.5 µM) | 32 (≈ 92.1 µM) | 1 | 8 (≈ 23 µM) | 8 (≈ 23 µM) | > 64 | 8 (≈ 23 µM) | 16 (≈ 46.1 µM) | > 64 | 32 (≈ 92.1 µM) | 32 (≈ 92.1 µM) |
| CN(C)n1c(=O)cc2n(C3CC3)c3cc(N4CCNCC4)c(F)cc3n2c1=O | 64 (≈ 166 µM) | 32 (≈ 82.8 µM) | 0.5 | 1 (≈ 2.59 µM) | 8 (≈ 20.7 µM) | 16 (≈ 41.4 µM) | 32 (≈ 82.8 µM) | 32 (≈ 82.8 µM) | > 128 | > 128 | 4 (≈ 10.4 µM) |
| O=c1cc2n(C3CC3)c3cc(N4CCNCC4)c(F)cc3n2c(=O)n1O | 2 (≈ 5.57 µM) | 2 (≈ 5.57 µM) | 1 | < 0.25 | < 0.25 | > 64 | 1 (≈ 2.78 µM) | 1 (≈ 2.78 µM) | > 64 | 8 (≈ 22.3 µM) | 4 (≈ 11.1 µM) |
| CN1CCN(c2cc3c(cc2F)n2c(=O)n(O)c(=O)cc2n3C2CC2)CC1 | 2 (≈ 5.36 µM) | 0.12 (≈ 0.321 µM) | 1 | < 0.03 | < 0.03 | 4 (≈ 10.7 µM) | 0.12 (≈ 0.321 µM) | 0.25 (≈ 0.67 µM) | 32 (≈ 85.7 µM) | 32 (≈ 85.7 µM) | 2 (≈ 5.36 µM) |
| CCn1cc(C(=O)O)c(=O)c2cc(F)c(N3CCNCC3)cc21 [NORFLOXACIN] | 1 (≈ 3.13 µM) | 0.12 (≈ 0.376 µM) | – | 0.12 (≈ 0.376 µM) | 0.12 (≈ 0.376 µM) | 4 (≈ 12.5 µM) | 0.25 (≈ 0.783 µM) | 0.25 (≈ 0.783 µM) | > 64 | 32 (≈ 100 µM) | 1 (≈ 3.13 µM) |
| Nn1c(=O)cc2n(C3CC3)c3cc(N4CCNCC4)c(F)cc3n2c1=O | 8 (≈ 22.3 µM) | 2 (≈ 5.58 µM) | 0.2 | 0.25 (≈ 0.698 µM) | 1 (≈ 2.79 µM) | 64 (≈ 179 µM) | 2 (≈ 5.58 µM) | 4 (≈ 11.2 µM) | > 64 | > 64 | 4 (≈ 11.2 µM) |
